From ChEMBL document CHEMBL3868617, “Synthesis, COX-1/2 inhibition activities and molecular docking study of isothiazolopyridine derivatives” (Bioorg Med Chem, 2017)

Key:
[1] = biological target: T1, Prostaglandin G/H synthase 2 (Homo sapiens, UniProt P35354); experiment: Inhibition of COX-2 (unknown origin) using arachidonic acid as substrate preincubated for 2 mins followed by substrate addition in presence of TMPD by spectrophotometric analysis relative to control
T1 sequence (P35354 whole entry): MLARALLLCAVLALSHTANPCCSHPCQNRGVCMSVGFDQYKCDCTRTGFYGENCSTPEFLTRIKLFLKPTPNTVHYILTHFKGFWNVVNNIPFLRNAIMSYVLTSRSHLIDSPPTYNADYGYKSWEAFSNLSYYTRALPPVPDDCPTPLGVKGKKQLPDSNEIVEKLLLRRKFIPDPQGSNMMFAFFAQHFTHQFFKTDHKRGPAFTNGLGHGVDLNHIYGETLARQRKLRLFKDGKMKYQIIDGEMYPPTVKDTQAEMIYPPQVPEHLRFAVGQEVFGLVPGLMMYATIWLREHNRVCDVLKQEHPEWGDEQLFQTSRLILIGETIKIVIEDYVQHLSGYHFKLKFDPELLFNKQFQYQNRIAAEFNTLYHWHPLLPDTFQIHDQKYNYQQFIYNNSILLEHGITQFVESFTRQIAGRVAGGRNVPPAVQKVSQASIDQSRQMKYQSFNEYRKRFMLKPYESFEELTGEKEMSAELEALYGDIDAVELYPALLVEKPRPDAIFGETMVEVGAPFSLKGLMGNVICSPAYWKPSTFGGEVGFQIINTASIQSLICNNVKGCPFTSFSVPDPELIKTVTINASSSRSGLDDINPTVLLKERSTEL

[2] = biological target: T2, Prostaglandin G/H synthase 1 (Homo sapiens, UniProt P23219); experiment: Inhibition of COX-1 (unknown origin) using arachidonic acid as substrate preincubated for 2 mins followed by substrate addition in presence of TMPD by spectrophotometric analysis
T2 sequence (P23219 whole entry): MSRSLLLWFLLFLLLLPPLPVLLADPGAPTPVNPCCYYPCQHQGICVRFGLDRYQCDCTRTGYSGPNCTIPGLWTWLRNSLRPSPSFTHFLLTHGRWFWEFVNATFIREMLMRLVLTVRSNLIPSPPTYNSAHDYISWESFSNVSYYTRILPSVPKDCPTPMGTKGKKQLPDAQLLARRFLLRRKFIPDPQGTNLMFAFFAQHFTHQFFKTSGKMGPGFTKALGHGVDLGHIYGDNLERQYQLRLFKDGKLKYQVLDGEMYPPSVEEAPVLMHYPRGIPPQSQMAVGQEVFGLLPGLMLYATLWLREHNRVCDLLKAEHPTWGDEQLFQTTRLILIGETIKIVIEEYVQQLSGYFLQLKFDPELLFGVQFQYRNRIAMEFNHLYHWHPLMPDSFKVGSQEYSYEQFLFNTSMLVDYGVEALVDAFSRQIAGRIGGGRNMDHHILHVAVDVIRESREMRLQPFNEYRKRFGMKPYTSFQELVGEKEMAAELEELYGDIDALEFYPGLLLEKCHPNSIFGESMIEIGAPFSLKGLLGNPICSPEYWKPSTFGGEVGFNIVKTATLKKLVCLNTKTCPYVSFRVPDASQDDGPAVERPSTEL
Summary of the method: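 COX-1 with heme in 0.1 M Tris-HCl pH 8.0; arachidonic acid starts the reaction and the TMPD oxidation rate is read at 590 nm over 2 min.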

[3] = biological target: T2, Prostaglandin G/H synthase 1; experiment: Increase in COX-1 (unknown origin) enzyme activity using arachidonic acid as substrate preincubated for 10 mins followed by substrate addition in presence of TMPD by spectrophotometric analysis relative to control
Summary of the method: (§1)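 COX-1 in 0.1 M Tris-HCl pH 8.0 with heme; colorimetric read of TMPD oxidation at 590 nm after arachidonic acid starts the reaction. Activity is taken at 10 min of incubation with compound and given as E/E0 against enzyme with solvent only (methanol, ethanol or DMSO). Triplicates; paired t test.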

[4] = biological target: T2, Prostaglandin G/H synthase 1; experiment: Inhibition of COX-1 (unknown origin) using arachidonic acid as substrate preincubated for 10 mins followed by substrate addition in presence of TMPD by spectrophotometric analysis relative to control; summary of the method: as §1
Mus musculus = experiment: Antinociceptive activity in Swiss albino mouse assessed as reduction in phenylbenzoquinone-induced abdominal constrictions at 1.8 to 7.8 mg/kg, ip pretreated for 25 mins followed by phenylbenzoquinone treatment measured after 5 mins by writhing test; type: functional, Abdomen; set-up: scale not given: the % may be the effect or the level left

Row | Compound | IC50 ([1]; read-out: pIC50 (converted)) [µM] | IC50 ([2]; read-out: IC50) [µM] | IC50 ([2]; read-out: pIC50 (converted)) [µM] | Activity [3] [%] | IC50 ([1]; read-out: IC50) [µM] | inhibition [2] [%] | inhibition [4] [%] | Activity (Mus musculus) [%]
1 | Cc1cc(C)c2c(OCCCC(=O)N3CCN(c4cccc(Cl)c4)CC3)nsc2n1 | 4570 | 818 | 380 |  |  |  |  | 
2 | CN1C(C(=O)Nc2ccccn2)=C(O)c2ccccc2S1(=O)=O |  |  |  | 11 |  |  |  | 
3 | COc1cc2c(cc1OC)CN(C(=O)CCn1sc3nc(C)cc(C)c3c1=O)CC2 | 288 | 497 |  |  | 303 |  |  | 
4 | Cc1cc(C)c2c(=O)n(CCCC(=O)O)sc2n1 |  | 235 |  |  | 302 | 25 to 40 |  | 
5 | Cc1cc(C)c2c(=O)n(CCCC(=O)N3CCN(c4ccccc4)CC3)sc2n1 |  | 349 |  |  | 459 |  |  | 
6 | Cc1cc(C)c2c(=O)n(CCCC(=O)N3CCN(c4cccc(Cl)c4)CC3)sc2n1 |  | 722 |  |  |  |  |  | 
7 | Cc1cc(C)c2c(=O)n(CCC(=O)N3CCN(c4ccccc4)CC3)sc2n1 |  | 207 |  |  | 368 | 25 to 40 | 18 to 30 | 
8 | CCC(C(=O)N1CCN(c2ccccc2)CC1)n1sc2nc(C)cc(C)c2c1=O (stereo unspecified) |  | 154 | 138 |  | 344 | 25 to 40 | 18 to 30 | 
9 | Cc1cc(C)c2c(=O)n(CC(=O)N3CCN(c4cccc(Cl)c4)CC3)sc2n1 |  | 375 |  |  | 605 |  |  | 
10 | O=C(CCn1sc2ccccc2c1=O)N1CCN(c2cccc(Cl)c2)CC1 |  | 331 | 302 |  | 130 |  |  | 
11 | Cc1cc(C)c2c(=O)n(CN(C)CCNc3ccccc3)sc2n1 | 5250 | 219 |  |  | 494 |  | 18 to 30 | >50
12 | Cc1cc(C)c2c(=O)n(CCCN3CCN(c4cccc(Cl)c4)CC3)sc2n1 |  | 816 | 513 to 525 |  |  |  |  | >50
13 | Cc1cc(C)c2c(=O)n(CN3CCN(C4CCCCC4)CC3)sc2n1 |  |  | 372 to 661 | 3 to 7 | 359 |  |  | >50
14 | Cc1cc(C)c2c(=O)n(CCC(=O)N3CCN(c4cccc(Cl)c4)CC3)sc2n1 |  | 242 |  |  | 388 |  |  | 
15 | Cc1cc(C)c2c(OCCCC(=O)N3CCN(c4ccccc4)CC3)nsc2n1 |  |  | 1550 | 3 to 7 |  |  |  | 
16 | Cc1cc(C)c2c(=O)n(CN3CCN(c4ccccc4F)CC3)sc2n1 | 1260 | 156 | 141 |  |  | 25 to 40 | 18 to 30 | >50
17 | Cc1cc(C)c2c(OCCCC(=O)O)nsc2n1 | 245 | 248 |  |  | 269 | 25 to 40 |  | 
18 | Cc1cc(C)c2c(OC(C)C(=O)O)nsc2n1 (stereo unspecified) |  | 229 |  |  | 327 | 25 to 40 |  | 
